Test system: MMP-9 secreted by MCF-7 cells
Test: Gelatin zymography MMP-9 secretion, MCF-7
Type: cell-based
Conditions: 80 nM PMA, serum-free medium, MCF-7, vs basal (MMP-9 not detectable)
Method in brief: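 Cells attached overnight, then treated 24 or 48 h with test compound or DMSO vehicle in serum-free medium. Conditioned medium was acetone-precipitated (4 volumes, −20 °C, 2 h), and pellets were taken up in non-reducing SDS buffer. Samples were run on a 7.5% gel with 1 mg/mL gelatin, washed in Triton X-100/CaCl2/ZnCl2, incubated overnight at 37 °C, and Coomassie-stained. Mean ± SD of three independent experiments.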

CCCCCCCCCCCCCC(=O)O[C@@H]1[C@@H](C)[C@@]2(O)[C@@H](C=C(CO)C[C@]3(O)C(=O)C(C)=C[C@@H]23)[C@@H]2C(C)(C)[C@]12OC(C)=O [PMA, phorbol 12-myristate 13-acetate]
secreted MMP-9 level, PMA stimulation: drastically increased

— article PMC9883262 (Molecular Metabolism, 2023)
